Test results published in ChEMBL document CHEMBL4011643, “Triaryl Benzimidazoles as a New Class of Antibacterial Agents against Resistant Pathogenic Microorganisms” (J Med Chem, 2017).

Key:
Staphylococcus aureus [1] = test: Inhibition of Staphylococcus aureus DNA gyrase assessed as reduction in pNO1 supercoiling at 0.5 ug/mL by fluorescent dye-based assay
Method in brief: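 Supercoiling plate assay run per the kit instructions. S. aureus gyrase was incubated with compound and plasmid pNO1. Negatively supercoiled plasmid was captured by a triplex-forming oligonucleotide, stained with a fluorescent dye and read by fluorescence (excitation 485 nm). Percent inhibition was reported.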

Staphylococcus aureus [2] = test: Antibacterial activity against methicillin-resistant Staphylococcus aureus EMRSA-15 after 20 hrs by broth microdilution method; assay type: functional; settings: EMRSA-15, 20 h
Method in brief: (§1)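 Broth microdilution in Tryptic Soy Broth; growth read as OD600 after 20 h. MIC taken as the lowest drug concentration giving OD600 below 0.1. Run in triplicate.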

Enterococcus faecium = test: Antibacterial activity against vancomycin-resistant Enterococcus faecium NCTC 12204 after 20 hrs by broth microdilution method; assay type: functional; settings: NCTC 12204, 20 h; method in brief: as §1
Staphylococcus aureus [3] = test: Antibacterial activity against methicillin-resistant Staphylococcus aureus MRSA252 after 20 hrs by broth microdilution method; assay type: functional; settings: MRSA252, 20 h; method in brief: as §1
Enterococcus faecalis [4] = test: Antibacterial activity against vancomycin-resistant Enterococcus faecalis NCTC 12201 after 20 hrs by broth microdilution method; assay type: functional; settings: NCTC 12201, 20 h; method in brief: as §1
Staphylococcus aureus [5] = test: Bactericidal activity against methicillin-resistant Staphylococcus aureus EMRSA-15 assessed as time required to kill bacteria by 3 log10CFU/ml at 4 times MIC by Miles Misra dilution method; assay type: functional
Method in brief: (§2)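 Flasks of TSB inoculated at ~10^6 cfu/mL, compound added at 4 × MIC, shaken at 200 rpm and 37 °C. Samples taken at 1, 2, 4, 6 and 24 h and plated by Miles Misra dilution for CFU/mL. Bactericidal means a loss of >3 log CFU/mL. Three independent repeats, error bars SD.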

Enterococcus faecalis [6] = test: Antibacterial activity against vancomycin-sensitive Enterococcus faecalis NCTC 775 after 20 hrs by broth microdilution method; assay type: functional; settings: NCTC 775, 20 h
Method in brief: (§3)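 Broth microdilution in Tryptic Soy Broth, done in triplicate. Growth was read as OD600 after 20 h. MIC is the lowest drug concentration giving OD600 below 0.1.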

Enterococcus faecalis [7] = test: Bactericidal activity against vancomycin-resistant Enterococcus faecalis NCTC 12201 assessed as time required to kill bacteria by <3 log10CFU/ml at 4 times MIC by Miles Misra dilution method; assay type: functional; method in brief: as §2
Staphylococcus aureus [8] = test: Bactericidal activity against methicillin-resistant Staphylococcus aureus EMRSA-15 assessed as time required to kill bacteria by >6 log10CFU/ml at 4 times MIC by Miles Misra dilution method; assay type: functional; method in brief: as §2
Staphylococcus aureus [9] = test: Antibacterial activity against methicillin-sensitive Staphylococcus aureus ATCC 9144 after 20 hrs by broth microdilution method; assay type: functional; settings: ATCC 9144, 20 h; method in brief: as §3

Work on C[C@H]1COc2c(N3CCN(C)CC3)c(F)cc3c(=O)c(C(=O)O)cn1c23.C[C@H]1COc2c(N3CCN(C)CC3)c(F)cc3c(=O)c(C(=O)O)cn1c23.O [LEVOFLOXACIN] yielded an inhibition (Staphylococcus aureus [1]) of 57.9%, an MIC (Staphylococcus aureus [2]) of 8 µg/mL and an MIC (Enterococcus faecium) of 0.5 µg/mL. For the same compound, the MIC (Staphylococcus aureus [3]) was 8 µg/mL, the MIC (Enterococcus faecalis [4]) was 1 µg/mL and the Time (Staphylococcus aureus [5]) was 6 h. The MIC (Enterococcus faecalis [6]) was 1 µg/mL, the Time (Enterococcus faecalis [7]) was 24 h and the Time (Staphylococcus aureus [8]) was 24 h. For the same compound, the MIC (Staphylococcus aureus [9]) was 0.12 µg/mL.
